Assay results taken from ChEMBL document CHEMBL1123307, “Peptides as receptor selectivity modulators of opiate pharmacophores” (J Med Chem, 1986).
Where a name gives a salt, the structure may show the parent alone. Residues, ends and D or L forms follow the SMILES beside them. *: point of attachment. X2 = O=C(N/N=C1/CC[C@@]2(O)[C@H]3Cc4ccc(O)c5c4[C@@]2(CCN3CC2CC2)[C@H]1O5)*; X1 = CN1CC[C@]23c4c5ccc(O)c4O[C@H]2/C(=N\NC(=O)*)CC[C@@]3(O)[C@H]1C5

Tests used:
[1] = target: Mu-type opioid receptor (Cavia porcellus, UniProt P97266); assay: Binding affinity against Opioid receptor mu 1 of guinea pig brain membranes using 0.5 nM of [3H]naloxone as radioligand
Summary of the method: (§1)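 Incubations in 50 mM Tris buffer, pH 7.4, with 100 mM NaCl and bacitracin (50 μg/mL).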

[2] = target: Kappa-type opioid receptor (Cavia porcellus, UniProt P41144); assay: Binding affinity against Opioid receptor kappa 1 of guinea pig brain membranes using 1 nM of (-)-[3H]ethylketazocine as radioligand; summary of the method: as §1
Sequence of Kappa-type opioid receptor (P41144 whole entry): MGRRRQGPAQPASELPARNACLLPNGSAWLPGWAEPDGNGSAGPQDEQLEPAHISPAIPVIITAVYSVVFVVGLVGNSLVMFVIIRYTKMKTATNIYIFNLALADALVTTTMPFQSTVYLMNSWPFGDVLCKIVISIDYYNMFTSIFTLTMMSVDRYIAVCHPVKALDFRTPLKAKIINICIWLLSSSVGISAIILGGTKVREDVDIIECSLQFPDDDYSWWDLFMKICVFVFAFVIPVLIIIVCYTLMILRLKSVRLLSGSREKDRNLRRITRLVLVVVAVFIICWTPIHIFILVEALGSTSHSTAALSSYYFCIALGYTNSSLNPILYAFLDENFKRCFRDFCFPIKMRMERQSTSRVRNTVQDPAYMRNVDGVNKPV

Sequence of Mu-type opioid receptor (P97266 whole entry): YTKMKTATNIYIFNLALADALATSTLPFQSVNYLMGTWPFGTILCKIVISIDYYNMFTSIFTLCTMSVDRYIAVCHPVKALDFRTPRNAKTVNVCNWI

Row | Compound | Ki [1] [nM] | Ki [2] [nM]
1 | CC(C)CC(NC(=O)C(Cc1ccccc1)NC(=O)N/N=C1/CC[C@@]2(O)C3Cc4ccc(O)c5c4C2(CCN3C)[C@H]1O5)C(=O)O (some centres undefined) | 14.8 | 96
2 | CC(C)CC(NC(=O)C(Cc1ccccc1)NC(=O)N/N=C1/CC[C@@]2(O)C3Cc4ccc(O)c5c4C2(CCN3CC2CC2)[C@H]1O5)C(=O)O (some centres undefined) | 0.76 | 2.8
3 | CC[C@H](C)[C@H](NC(=O)[C@H](CCCNC(=N)N)NC(=O)[C@H](CCCNC(=N)N)NC(=O)[C@H](CC(C)C)NC(=O)[C@H](Cc1ccccc1)NC(=O)CNC(=O)CNC(=O)[C@@H](N)Cc1ccc(O)cc1)C(=O)OC | 340 | 40
4 | CC[C@H](C)[C@H](NC(=O)[C@H](CCCN=C(N)N)NC(=O)[C@H](CCCN=C(N)N)NC(=O)[C@H](CC(C)C)NC(=O)[C@H](Cc1ccccc1)NC(=O)N/N=C1/CC[C@@]2(O)[C@H]3Cc4ccc(O)c5c4[C@@]2(CCN3C)[C@H]1O5)C(=O)OC (X1-FLRRI-OMe) | 15.5 | 9.8
5 | CC[C@H](C)[C@H](NC(=O)[C@H](CCCN=C(N)N)NC(=O)[C@H](CCCN=C(N)N)NC(=O)[C@H](CC(C)C)NC(=O)[C@H](Cc1ccccc1)NC(=O)N/N=C1/CC[C@@]2(O)[C@H]3Cc4ccc(O)c5c4[C@@]2(CCN3CC2CC2)[C@H]1O5)C(=O)OC (X2-FLRRI-OMe) | 2.3 | 2.2
6 | NC(=O)N/N=C1/CC[C@@]2(O)C3Cc4ccc(O)c5c4C2(CCN3CC2CC2)[C@H]1O5 (some centres undefined) [NALTREXONE SEMICARBAZONE] | 0.48 | 2.6
7 | CN1CCC23c4c5ccc(O)c4O[C@H]2/C(=N\NC(N)=O)CC[C@@]3(O)C1C5 (some centres undefined) [OXYMORPHONE SEMICARBAZONE HYDROCHLORIDE] | 14.5 | 179
